These results are taken from ChEMBL document CHEMBL1126720 (J Med Chem, 1993).

Assay [1] is described as follows: Growth inhibition against CHO-derived cell line AA8. The assay is classed as functional, cell-based, Cricetulus griseus. In a few lines:
(§1)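 Log-phase AA8 (200 viable cells/well) or UV4 (300 viable cells/well) cells with 5000 lethally irradiated AA8 feeder cells per well, in α-MEM with 10% heat-inactivated fetal calf serum. Cell mass read after 72-78 h by methylene blue protein staining and absorbance. IC50 = concentration reducing cell mass to 50% of the mean of 8 same-plate controls; means of at least 3 determinations ± SEM. Hypersensitivity factor = aerobic IC50(AA8)/IC50(UV4).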

A short description of assay [2]: (§2) Cytotoxicity was measured for 90% kill in UV4 cells under aerobic conditions. In kind it is functional, Cricetulus griseus. Summed up:
(§3)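 Clonogenic assay in magnetically stirred 10-mL suspensions of late log-phase UV4 cells at 2×10^6 cells/mL, 37 °C, continuously gassed with 5% CO2 in air or N2; samples removed periodically across a range of drug concentrations. CT10 (concentration × time for 10% survival) taken from survival curves; hypoxic selectivity = ratio of aerobic to hypoxic CT10.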

Assay [3] can be described thus: Hypersensitivity factor is the ratio of IC50(AA8) to IC50(UV4) under aerobic conditions. In kind it is functional. In a few lines: as §1
Assay [4] is described as follows: Ratio of aerobic CT10 to that of hypoxic CT10 (for a 1-h exposure). The assay is classed as functional. In a few lines: as §3
The next assay has as its system UV4. The description is as §2. In kind it is functional. The note with it: Cricetulus griseus. Summed up:
as §3

A short description of assay [5]: Ratio of aerobic CT10 to that of hypoxic CT10. In kind it is functional. In a few lines: as §3
Assay [6] is described as follows: Growth inhibition against CHO-derived cell line AA8 (Non toxic at solubility limit) [RB6145 used as positive control]. In kind it is functional, cell-based, Cricetulus griseus. In a few lines: as §1
Assay [7] in a line: Hypersensitivity factor is the ratio of IC50(AA8) to IC50(UV4) under aerobic conditions; ND = Nontoxic at the solubility level. The assay is classed as functional. In a few lines: as §1
The mark [8] stands for this setting: Cricetulus griseus, CHO-derived.

`O=[N+]([O-])c1nccn1CC(O)CNCCBr` (stereo not given) came in with an IC50 in assay [1] (setting [8]) of 145 µM. The compound further returned a CT10 in assay [2] of 6600 µM·h. Moreover, the HF ratio in assay [3] stood at 5.9. In addition, the Ratio in assay [4] amounted to 50.
In assay [1] (setting [8]), `CCN(CC)CCN` gave a concentration for half-maximal inhibition (IC50) of 19000 µM. Besides, the HF ratio in assay [3] is 0.99.
In the case of `ClCCNCCNCCCl`, the concentration for half-maximal inhibition (IC50) in assay [1] (setting [8]) is 30 µM. In addition, the HF ratio in assay [3] is 29.
Turning to `CCNCCNCC`, the IC50 in assay [1] (setting [8]) came out at 2400 µM. The HF ratio in assay [3] is 0.7.
“Bis (2,4-pentanedionato) (N,N'-bis(2-chloroethyl)ethylenediamine)cobalt(III) Percholate [listing 1 of 2 here]”: in assay [1] (cho-derived), inhibition was half-maximal at 890 µM (IC50).
In the case of “Bis (2,4-pentanedionato) (N,N'-bis(2-chloroethyl)ethylenediamine)cobalt(III) Percholate [listing 2 of 2 here]”, the CT10 in the assay on UV4 came to 21500 µM·h. Moreover, in assay [3], the HF ratio was 14. For the same compound, in assay [5], the Ratio stood at 1.6.
In assay [6], “Bis (2,4-pentanedionato) (N,N'-bis(2-diethylethylenediamine)cobalt(III) Percholate [listing 1 of 2 here]” came in with an IC50 of over 5000 µM.
Consider “Bis (2,4-pentanedionato) (N,N'-bis(2-diethylethylenediamine)cobalt(III) Percholate [listing 2 of 2 here]”, for which the HF ratio result in assay [7] is “Nontoxic”.
In the case of “Bis (2,4-pentanedionato) (N,N-bis(2-chloroethyl)ethylenediamine)cobalt(III) Percholate [listing 1 of 2 here]”, in assay [1] (cho-derived), the IC50 came to 3.1 µM.
Consider “Bis (2,4-pentanedionato) (N,N-bis(2-chloroethyl)ethylenediamine)cobalt(III) Percholate [listing 2 of 2 here]”, for which, in the assay on UV4, the CT10 is 0.64 µM·h. Also, the HF ratio in assay [3] came out at 64. The Ratio in assay [5] stood at 1.9.
The compound “Bis (2,4-pentanedionato) (N,N-diethylethylenediamine)cobalt(III) Percholate [listing 1 of 2 here]” returned an IC50 in assay [1] (cho-derived) of 34 µM.
For “Bis (2,4-pentanedionato) (N,N-diethylethylenediamine)cobalt(III) Percholate [listing 2 of 2 here]”, the HF ratio in assay [3] came out at 0.9.
In assay [1] (cho-derived), “Bis (3-chlorol-2,4-pentanedionato) (N,N-bis(2-chloroethyl)ethylenediamine)cobalt(III) Percholate [listing 1 of 2 here]” yielded an IC50 of 26 µM. That is a double-digit micromolar value.
For “Bis (3-chlorol-2,4-pentanedionato) (N,N-bis(2-chloroethyl)ethylenediamine)cobalt(III) Percholate [listing 2 of 2 here]”, in assay [3], the HF ratio was determined as 13.
Take “Bis (3-ethyl-2,4-pentanedionato) (N,N'-bis(2-chloroethyl)ethylenediamine)cobalt(III) Percholate [listing 1 of 2 here]”: the concentration for half-maximal inhibition (IC50) in assay [1] (cho-derived) turned out to be 139 µM.
Consider “Bis (3-ethyl-2,4-pentanedionato) (N,N'-bis(2-chloroethyl)ethylenediamine)cobalt(III) Percholate [listing 2 of 2 here]”, for which the HF ratio in assay [3] was 4.8.
Turning to “Bis (3-ethyl-2,4-pentanedionato) (N,N-bis(2-chloroethyl)ethylenediamine)cobalt(III) Percholate [listing 1 of 2 here]”, in assay [1] (cho-derived), the midpoint of inhibition, the IC50, lay at 2.3 µM.
In the assay with UV4, “Bis (3-ethyl-2,4-pentanedionato) (N,N-bis(2-chloroethyl)ethylenediamine)cobalt(III) Percholate [listing 2 of 2 here]” registered a CT10 of 0.51 µM·h. The HF ratio in assay [3] was found to be 20. The Ratio in assay [5] was 4.9.
“Bis (3-methyl-2,4-pentanedionato) (N,N'-bis(2-chloroethyl)ethylenediamine)cobalt(III) Percholate [listing 1 of 2 here]” registered a half-maximal inhibitory concentration (IC50) in assay [1] (cho-derived) of 650 µM.
As for “Bis (3-methyl-2,4-pentanedionato) (N,N'-bis(2-chloroethyl)ethylenediamine)cobalt(III) Percholate [listing 2 of 2 here]”, the CT10 in the assay on UV4 was over 2720 µM·h. The HF ratio in assay [3] worked out at 2.7. For the same compound, the Ratio in assay [5] was over 1.
Regarding “Bis (3-methyl-2,4-pentanedionato) (N,N-bis(2-chloroethyl)ethylenediamine)cobalt(III) Percholate [listing 1 of 2 here]”, in assay [1] (cho-derived), inhibition was half-maximal at 4.6 µM (IC50).
In turn, “Bis (3-methyl-2,4-pentanedionato) (N,N-bis(2-chloroethyl)ethylenediamine)cobalt(III) Percholate [listing 2 of 2 here]” registered a CT10 in the assay with UV4 of 2.4 µM·h. The HF ratio in assay [3] was 48. Also, in assay [5], the Ratio is 20.
In turn, “Bis (3-n-propyl-2,4-pentanedionato) (N,N-bis(2-chloroethyl)ethylenediamine)cobalt(III) Percholate [listing 1 of 2 here]” gave an IC50 in assay [1] (cho-derived) of 1.35 µM.
For “Bis (3-n-propyl-2,4-pentanedionato) (N,N-bis(2-chloroethyl)ethylenediamine)cobalt(III) Percholate [listing 2 of 2 here]”, the half-inhibitory concentration (IC50) in assay [1] (cho-derived) is 18.5 µM.

Usually IC50 stands for the midpoint of a concentration-inhibition curve. Read a high IC50 as lower potency.
